Measured values taken from ChEMBL document CHEMBL1142636 (2000).
In brackets after ≈: the same amount, converted by molar mass.

Key:
HCT-15 = test: Growth inhibition of human HCT15 cells; type: functional
HOP-92 = test: Growth inhibition of human HOP92 cells; type: functional
[1] = Growth inhibition of human DMS144 cells; type: functional
M19-MEL = test: Growth inhibition of human M19-MEL cells; type: functional
[2] = Growth inhibition of human […] cells; type: functional
KM12 = test: Growth inhibition of human KM12 cells; type: functional
M14 = test: Growth inhibition of human M14 cells; type: functional
UACC-62 = test: Growth inhibition of human UACC62 cells; type: functional
Summary of the method: (§1)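 Tested at the NCI in its human disease-oriented in vitro screen of 60 tumour cell lines, following the Monks et al. methods. Activity is expressed as GI50, given as log molar values.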

NCI-H322M = test: Growth inhibition of human NCI-H322M cells; type: functional
[3] = Growth inhibition of human OVACR5 cells; type: functional
[4] = Growth inhibition of human OVACR4 cells; type: functional
SW-620 = test: Growth inhibition of human SW620 cells; type: functional; summary of the method: as §1
SK-MEL-5 = test: Growth inhibition of human SK-MEL-5 cells; type: functional; details: for EC50: read-out: ED50 (the source's name); summary of the method: as §1
SNB-19 = test: Growth inhibition of human SNB19 cells; type: functional; summary of the method: as §1
HT-29 = test: Growth inhibition of human HT29 cells; type: functional
HCT-116 = test: Growth inhibition of human HCT116 cells; type: functional
HCC 2998 = test: Growth inhibition of human HCC2998 cells; type: functional
ACHN = test: Growth inhibition of human ACHN cells; type: functional
LOX IMVI = test: Growth inhibition of human LOX IMVI cells; type: functional
MOLT-4 = test: Growth inhibition of human MOLT4 cells; type: functional
KM-20L2 = test: Growth inhibition of human KM20L2 cells; type: functional
A549 = test: Growth inhibition of human A549 cells; type: functional
HOP-62 = test: Growth inhibition of human HOP62 cells; type: functional
[5] = Growth inhibition of human OVACR8 cells; type: functional
SF-268 = test: Growth inhibition of human SF268 cells; type: functional; summary of the method: as §1
NCI-H460 = test: Growth inhibition of human NCI-H460 cells; type: functional
DMS-273 = test: Growth inhibition of human DMS273 cells; type: functional
K562 = test: Growth inhibition of human K562 cells; type: functional
[6] = Growth inhibition of human RPMI8266 cells; type: functional
SN12C = test: Growth inhibition of human SN12C cells; type: functional; summary of the method: as §1
NCI-H226 = test: Growth inhibition of human NCI-H226 cells; type: functional
U-251 = test: Growth inhibition of human U251 cells; type: functional; summary of the method: as §1
SNB-75 = test: Growth inhibition of human SNB75 cells; type: functional; summary of the method: as §1
NCI-H522 = test: Growth inhibition of human NCI-H522 cells; type: functional
CCRF-CEM = test: Growth inhibition of human CCRF-CEM cells; type: functional
SR = test: Growth inhibition of human SR cells; type: functional; summary of the method: as §1
[7] = Growth inhibition of human LXFL529 cells; type: functional; details: LXFL 529
RXF 393 = test: Growth inhibition of human […] cells; type: functional
786-0 = test: Growth inhibition of human 786-0 cells; type: functional
DLD-1 = test: Growth inhibition of human DLD1 cells; type: functional
SF-539 = test: Growth inhibition of human SF539 cells; type: functional; summary of the method: as §1
SK-MEL-2 = test: Growth inhibition of human SK-MEL-2 cells; type: functional; summary of the method: as §1
TK-10 = test: Growth inhibition of human TK10 cells; type: functional; summary of the method: as §1
Malme-3M = test: Growth inhibition of human MALME-3M cells; type: functional
[8] = Growth inhibition of human HL60(TB) cells; type: functional, HL-60(TB); details: HL-60
KB = test: Growth inhibition of human KB cells; type: functional; details: read-out: ED50 (the source's name)
Summary of the method: (§2)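 In-house cytotoxicity assay following an NCI protocol, run on a panel of human tumour lines: KB nasopharyngeal epidermoid carcinoma and HCT-8 ileocecal adenocarcinoma. Potency is reported as ED50 in µg/mL.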

HCT-8 = test: Growth inhibition of human HCT8 cells; type: functional; details: read-out: ED50 (the source's name); summary of the method: as §2
COLO 205 = test: Growth inhibition of human COLO205 cells; type: functional; details: read-out: ED50 (the source's name)

CC(C)=CCCC1(C)C=Cc2c(ccc3c2[nH]c2cc(O)c(C)cc23)O1 (configuration not stated)
GI50 (HCT-15): 5.01 µM
GI50 (HOP-92): 4.27 µM
GI50 [1]: 7.08 µM
GI50 (M19-MEL): 6.92 µM
GI50 [2]: 4.79 µM
GI50 (KM12): 4.79 µM
GI50 (M14): 3.89 µM
GI50 (UACC-62): 9.33 µM
GI50 (NCI-H322M): 6.61 µM
GI50 [3]: 19.5 µM
GI50 [4]: 7.94 µM
GI50 (SW-620): 4.68 µM
GI50 (SK-MEL-5): 4.9 µM
GI50 (SNB-19): 25.1 µM
GI50 (HT-29): 4.9 µM
GI50 (HCT-116): 8.71 µM
GI50 (HCC 2998): 4.68 µM
GI50 (ACHN): 6.76 µM
GI50 (LOX IMVI): 4.57 µM
GI50 (MOLT-4): 4.17 µM
GI50 (KM-20L2): 5.25 µM
GI50 (A549): 6.61 µM
GI50 (HOP-62): 4.79 µM
GI50 [5]: 3.8 µM
GI50 (SF-268): 5.01 µM
GI50 (NCI-H460): 4.68 µM
GI50 (DMS-273): 5.01 µM
GI50 (K562): 5.62 µM
GI50 [6]: 6.61 µM
GI50 (SN12C): 4.68 µM
GI50 (NCI-H226): 7.08 µM
GI50 (U-251): 4.57 µM
GI50 (SNB-75): 12.9 µM
GI50 (NCI-H522): 3.89 µM
GI50 (CCRF-CEM): 5.01 µM
GI50 (SR): 5.5 µM
GI50 [7]: 5.13 µM
GI50 (RXF 393): 5.25 µM
GI50 (786-0): 4.27 µM
GI50 (DLD-1): 8.91 µM
GI50 (SF-539): 4.57 µM
GI50 (SK-MEL-2): 6.46 µM
GI50 (TK-10): 16.6 µM
GI50 (Malme-3M): 5.25 µM
GI50 [8]: 9.55 µM

COc1ccc2[nH]c3c(c2c1)C(=O)C(C)=CC3=O
EC50 (SK-MEL-5): 0.55 µg/mL (≈ 2.28 µM)
EC50 (KB): 0.76 µg/mL (≈ 3.15 µM)
EC50 (HCT-8): 7.91 µg/mL (≈ 32.8 µM)
EC50 (COLO 205): 0.87 µg/mL (≈ 3.61 µM)

COc1cccc2c3c([nH]c12)C(=O)C(C)=CC3=O
EC50 (SK-MEL-5): 5.5 µg/mL (≈ 22.8 µM)
EC50 (KB): 0.92 µg/mL (≈ 3.81 µM)
EC50 (HCT-8): 4.7 µg/mL (≈ 19.5 µM)
EC50 (COLO 205): 5.18 µg/mL (≈ 21.5 µM)

COc1cccc2c3c([nH]c12)C(=O)C=C(C)C3=O
EC50 (SK-MEL-5): 3.55 µg/mL (≈ 14.7 µM)
EC50 (KB): 4.95 µg/mL (≈ 20.5 µM)
EC50 (HCT-8): 5.3 µg/mL (≈ 22 µM)
EC50 (COLO 205): 4.22 µg/mL (≈ 17.5 µM)
